# Sampled rows, rich in hits. Any-hit rate of the full collection: about 2.9%.
# M18AAP inhibitor: PfM18AAP enzyme inhibition; recombinant PfM18AAP, H-Glu-NHMec fluorogenic cleavage; inhibition, % at 7.35 µM; 290,000 compounds, 1.2% hits; AID 1822;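 active means inhibition above the campaign mean inhibition over all tested compounds plus 3 SD, cut at about 28% in these data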;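 further: 0% = plate median of test compound wells and 100% = 2 mM ZnCl2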
# UBC13 inh: human UBC13 polyubiquitination inhibition | inhibition, % at 20 µM | P61088 | UBC13 polyubiquitin chain formation, TR-FRET | 330,000 compounds, 0.47% hits; in the data active means inhibition above about 45%, passing the limit was not always enough
# PfGluPho inh: PfG6PD (Plasmodium falciparum) enzyme inhibition | PfGluPho enzyme, NADPH resazurin-diaphorase fluorescence | inhibition, % at 20 µM | 350,000 compounds, 0.78% hits;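 active means inhibition reaching at least a set limit at 20 µM in the primary screen, cut at about 59% in these data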;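 further: 0% = DMSO wells with substrate and 100% = DMSO wells lacking glucose-6-phosphate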
# Apaf1 inhib: blocks human Apaf-1 apoptosome activity; O14727; reconstituted apoptosome caspase-3 activity, DEVD-Rh110 fluorescence; inhibition, % at 20 µM; 330,000 compounds, 0.71% hits; AID 489030; active means inhibition of at least 40% at 20 µM;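 further: plate controls were DMSO wells for no effect and DEVD-CHO caspase inhibitor wells for full effect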
#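 Material: cell-free apoptosome with Apaf-1, procaspase-3 and caspase-9; Buffer or medium: Hepes pH 7.5 with detergent and BSA; Reagent: cytochrome c trigger plus (Z-DEVD)2-Rh110 caspase-3 substrate; Times: compound with Apaf-1, dATP, procaspase-3 30 min, then 50 min reaction, room temperature; Technique: Rh110 fluorescence intensity.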
# ZTA counter: counter-screen for EBNA-1 inhibitors: inhibitors of Epstein-Barr virus ZTA. P03206. ZTA-DNA binding, fluorescence polarization. inhibition, % at 11 µM. 320,000 compounds, 0.15% hits. AID 2234; in the data active means inhibition above about 33%
# EBNA-1 inhibitor: blocks EBNA-1 binding to DNA; EBNA-1 DNA binding, fluorescence polarization; inhibition, % at 14.8 µM; 300,000 compounds, 0.34% hits; in the data active means inhibition above about 28%
# PfG6PD confirm: PfG6PD inhibition, single-dose confirmed | shares compounds with PfGluPho inh | recombinant PfGluPho, NADPH-diaphorase-resazurin fluorescence | inhibition, % at 20 µM | 2,400 compounds, 34% hits;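 active means inhibition of at least 50% at 20 µM in any single replicate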;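 further: 0% = DMSO with substrate and 100% = DMSO lacking glucose-6-phosphate substrate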
# Diaph ctr 10uM: inhibits diaphorase or oxidizes, flagging false PfG6PD hits; 820 compounds, 39% hits; shares compounds with PfGluPho inh; AID 504862; inhibition, % at 20 µM; diaphorase-coupled resazurin reduction, fluorescence, NADPH 10 uM;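 active means average inhibition reaching 50% or more with the compound at 20 µM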;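 further: resorufin red fluorescence formed as diaphorase reduces resazurin using NADPH; 0% = DMSO with enzyme and 100% = DMSO without enzyme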
# Diaph ctr 30uM: diaphorase inhibition or oxidation at 30 uM NADPH; 820 compounds, 29% hits; shares compounds with PfGluPho inh; inhibition, % at 20 µM; Diaphorase/resazurin coupled assay, resorufin fluorescence;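 active means inhibition averaging 50% or more, tested at 20 µM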;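 further: 0% = DMSO with enzyme and 100% = DMSO wells lacking diaphorase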
# * = called active by the depositor; x = no result shown.
SMILES,M18AAP inhibitor,UBC13 inh,PfGluPho inh,Apaf1 inhib,ZTA counter,EBNA-1 inhibitor,PfG6PD confirm,others
Nc1nc(Cl)cc(N2CCC(c3cc(-c4ccc(Cl)cc4)n[nH]3)CC2)n1,8,40,23,19,7,14,x,
O=C1CC(N2CCN(c3ccc(O)cc3)CC2)C(=O)N1Cc1cccs1 (stereo unspecified),28,-4,67*,2,-11,5,19,
Cc1ccc(NS(=O)(=O)c2ccccc2)c2c1CC(C)(C)O2,6,6,92*,-3,11,1,65*,Diaph ctr 10uM=54*;Diaph ctr 30uM=50*
CCOC(=O)c1sc(=S)n(-c2ccccc2)c1N,-3,10,5,2,5,-2,x,
CC1N(C)c2cccc3cccc(c23)N1C,10,-26,69*,38,2,-6,53*,Diaph ctr 10uM=1;Diaph ctr 30uM=2
O=[N+]([O-])c1ccccc1C1Nc2cccc3cccc(c23)N1,-9,-35,67*,22,5,-18,8,
O=[N+]([O-])c1ccc(Sc2cccc3cccnc23)c([N+](=O)[O-])c1,8,-34,148*,-14,-8,-14,99*,Diaph ctr 10uM=71*;Diaph ctr 30uM=61*
COc1ccc(C(=O)c2c(C(F)(F)F)oc3c2C(=O)c2ccccc2C3=O)cc1OC,-3,-30,80*,85*,-24,-12,53*,Diaph ctr 10uM=44;Diaph ctr 30uM=52*
C#CCOCCOCCOCCNc1nc(N2CCN(C(=O)[C@H](CCC(=O)O)n3cc(C(N)[C@H](C)CC)nn3)CC2)nc(N2CCN(C(=O)[C@H](Cc3cc4ccccc4[nH]3)n3cc(C(N)[C@H](C)CC)nn3)CC2)n1 (stereo partly specified),3,7,x,-6,-8,2,x,
c1csc(-c2nc3nc4ccccc4nc3n2Cc2ccc3c(c2)OCO3)c1,6,8,72*,21,3,-9,35,
COc1ccccc1-c1nc(C(=O)NCC2CCCO2)cc2c1[nH]c1ccccc12 (stereo unspecified),-6,1,64*,-1,2,2,17,
COc1cc(C2C(C#N)=C(N)N(N(C)C)C3=C2C(=O)CC(C)(C)C3)cc(OC)c1OC (stereo unspecified),-1,-3,-8,-2,-2,-2,x,
O=C(Cc1ccccc1)Nc1ccc(NC(=O)c2cccs2)cc1Cl,-26,7,-17,6,3,1,x,
Nc1ccc(C(=O)OCc2nc3cc4ccccc4cc3[nH]2)cc1,3,-12,63*,12,0,-10,27,
Cc1ccc(N2CCN(C(=S)c3ccc(-c4ccccc4[N+](=O)[O-])o3)CC2)cc1,7,-30,60*,16,6,15,29,
CCOC(=O)c1cccc(NC(=O)CSc2nnc(-c3cccnc3)n2CC)c1,0,-4,15,6,-1,11,x,
CCn1c(C)nc2cc(C(=O)OC(C(F)(F)C(F)F)C(F)(F)C(F)F)ccc21,0,6,61*,19,6,1,15,
c1ccc(Cc2nnc3n2N=C(c2ccccc2)CS3)cc1,2,3,61*,6,8,-7,22,
CCn1c(SCC(=O)c2cc(C)n(-c3ccc(C(=O)OC)cc3)c2C)nnc1-c1cccnc1,6,8,90*,5,-10,-5,37,
CCc1ccn2cc(-c3ccc4c(c3)OCO4)nc2c1,2,12,65*,-3,-10,-6,23,
Nc1[nH]c(=O)nc2snnc12,x,x,10,x,x,x,x,
COc1ccc(N(C(=O)c2snc(C(N)=O)c2N)C(C(=O)NC2CCCC2)c2ccc(OC)c(OC)c2)cc1 (stereo unspecified),5,37,-9,11,-3,-1,x,
NCCCCCc1cn([C@@H](CCC(=O)O)C(=O)NCCCCCCCCCCC(=O)N2CCNCC2)nn1,x,5,11,-12,4,3,x,
CCCOc1ccc(/C=N/NC(=O)c2ccc3c(c2)OCO3)c(OCCC)c1,3,-12,-1,16,-6,-13,x,
COc1ccc(C2=CN3CCCCC3CC2=O)cc1OC (stereo unspecified),x,-2,0,8,x,x,x,
COc1ccc(C(=O)Nc2cc(Cl)ccc2C(=O)O)cc1,-13,-6,105*,18,0,-19,51*,Diaph ctr 10uM=45;Diaph ctr 30uM=47
COc1ccc(CCC(=O)NNC(=O)Nc2ccc(OC)c(OC)c2)cc1,-1,-2,11,-5,10,4,x,
CCOc1ccccc1CNc1nc2ccccc2n1C,0,-6,13,-3,-4,5,x,
CC(=O)C(Sc1ncnc2c1nnn2-c1ccc(F)cc1)C(=O)N(C)C (stereo unspecified),4,-8,62*,8,-15,3,19,

# Source: PubChem
